# Bioassay records as filed in PubChem BioAssay.
# CFTR F508del cor: correctors of CFTR F508del function in bronchial epithelial cells; activity (quench increase), % at 7.58 µM; 0.36% of 350,000 active; CFBE cells, YFP halide quenching; stimulated with forskolin plus potentiator P3; % fluorescence drop versus neutral controls; AID 720511;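 active means mean added fluorescence quench of at least 8% versus neutral control, with both replicates also reaching 8%; inconclusive means only one of the mean or replicate conditions met; inactive means mean below 8% and not both replicates reaching 8%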;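 further: cells transiently co-express mutant CFTR-F508del with the halide-sensitive YFP; corrector assay measuring rescue of mutant channel to the surface after 24 h compound exposure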
# FN deposition inh: fibronectin deposition inhibition; AH1F fibroblasts, Alexa488-fibronectin deposition fluorescence, overnight; inhibition, % at 12.6 µM; 0.086% of 350,000 active; AID 743247;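 active means mean inhibition across replicates of 30% or more, regardless of how many single replicates reach that level; inconclusive means mean under 30% yet at least half of replicates reach 30%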;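 further: positive control wells lacked labelled fibronectin entirely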
#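 Material – AH1F fibroblast monolayer, labelled fibronectin deposition · Reagent – labelled fibronectin 24 nM · Timing – 1 h adhesion, overnight exposure · Measured by – fluorescence at 485 nm excitation, 525 nm emission · Read-out – inhibition of fibronectin deposition signal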
# EWS-Fli block: inhibitors of EWS/Fli oncoprotein transcriptional activity; A673 NR0B1-luciferase reporter, viability-normalised; inhibition, % at 12.6 µM; 0.67% of 350,000 active;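 active means mean inhibition of at least 50% after viability correction, with every replicate also passing that limit; inconclusive means mean reaches 50% but only one of two replicates passes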;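 further: firefly luciferase signal divided by Alamar Blue viability fluorescence both relative to DMSO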
# PAX8 inh HTS: PAX8 transcriptional activity inhibition | RMG-I TPO-luciferase reporter, SteadyGlo, 24 h | inhibition, % at 12.6 µM | 1.2% of 360,000 active;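 active means mean replicate inhibition at least 60% with every replicate also reaching 60%; inconclusive means only one of the two criteria is met; inactive means mean below 60% and not all replicates reaching 60%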;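 further: luciferase light reporting Pax8 driven TPO promoter activity; plate controls were median of neutral control wells for no effect and mitoxantrone controls for full effect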
# HIV Env fusion: inhibitors of HIV Env-mediated cell fusion; HeLa-JRFL Env/CEM21 cell fusion, luciferase; inhibition, % at 12.3 µM; 1.1% of 360,000 active;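 active means mean replicate inhibition score of at least 50 and every replicate individually at or above 50; inconclusive means only one of the two criteria met; inactive means mean below 50 and not all replicates reaching 50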;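 further: 0% = plate neutral controls and 100% = maraviroc near 300 nM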
# PGC1a acetyl inh: lowers PGC1a acetylation signal in U2OS cells | AlphaScreen anti-acetyl-lysine; with virally co-expressed GCN5 acetyltransferase | inhibition, % at 15.6 µM | 0.17% of 350,000 active | AID 651687;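 active means every replicate shows inhibition of at least 40%; inconclusive means mean inhibition at least 40% but some replicate below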;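 further: 0% = neutral control wells and 100% = positive control wells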
# * = called active by the depositor; ? = inconclusive; . = no result given; [ ] = remark or other dose. Shown are actives, neighbours in structure and some others; about 2.3% of the full set was active somewhere.
SMILES,CFTR F508del cor,FN deposition inh,EWS-Fli block,PAX8 inh HTS,HIV Env fusion,PGC1a acetyl inh
CCCC(=O)N1CCN(c2ccc(NC(=O)c3ccc([N+](=O)[O-])o3)cc2Cl)CC1,-11,5,71*,104*,-285,27
CNC[C@@H]1Oc2ncc(Br)cc2C(=O)N([C@@H](C)CO)C[C@@H]1C,-2,.,-5,-20,-14[16.7 µM],9
C[C@@H]1CN([C@H](C)CO)C(=O)c2cccc(NC(=O)c3nc4ccccc4s3)c2O[C@H]1CN(C)C(=O)Nc1cccc2ccccc12,.,18,.,.,.,.
C[C@@H]1CN(C)C(=O)Cc2cc(N)ccc2O[C@@H]1CN(C)S(C)(=O)=O,.,-1,.,.,.,.
Oc1c(C(c2ccccn2)N2CCCCC2)cc(Cl)c2cccnc12 (stereo not drawn),-2,17,37,77*,-17,3
COc1cccc(C(=O)NN2c3ccccc3CCc3ccccc32)c1,-1,-4,9,67*,.,-5
CC[C@H]1OC(=O)[C@H](C)[C@@H](O[C@H]2C[C@@](C)(OC)[C@@H](O)[C@H](C)O2)[C@H](C)[C@@H](O[C@@H]2O[C@H](C)C[C@H](N(C)C)[C@H]2O)[C@](C)(O)C[C@@H](C)C(=O)[C@H](C)[C@@H](O)[C@]1(C)O,9.0*,.,9,0,-35,-8
C[C@H](CO)N1C[C@H](C)[C@@H](CN(C)Cc2cccc(C(F)(F)F)c2)OCc2ccccc2-c2ccccc2C1=O,.,-5,.,.,.,.
CCCCNC(=S)Nc1ccc(Cl)cc1,.,.,78*,-29,-13,.
O=C(NC1CCCCC1)C(c1ccnc2ccccc12)n1c(=O)c(-c2ccco2)nc2ccccc21 (stereo not drawn),4,-6,5,31,10,.
CC(=O)Nc1sc2c(c1C(c1ccc(F)cc1)N1CCOCC1)CCCC2 (stereo not drawn),.,0,.,33,90*,.
COCCNC(=O)C[C@H]1CC[C@@H]2[C@H](COC[C@@H](O)CN2C(=O)Nc2ccc3c(c2)OCO3)O1,-2,6,-7,-2,-3[16.7 µM],7
COc1cccc(C#Cc2ccc([C@@H]3[C@H]4CN(S(=O)(=O)c5ccccc5C)CC(=O)N4[C@H]3CO)cc2)c1,4,.,0,2,.,4
C[C@@H](NC(=O)C[C@H]1CC[C@@H](NC(=O)c2cccnc2)[C@@H](CO)O1)c1ccccc1,0,11,-4,0,3[16.7 µM],-12
O=C(O)C1=C[C@@H](O)[C@@H](O)[C@H](O)C1,9.7*,-11,3,11,-8,14
Cc1ccccc1OCC(=O)OCC(=O)NCCc1ccccc1,15*,-5,1,-4,-1,-3
Cc1cc(C(C)(C)CC(C)(C)C)ccc1OCCOCC[N+](C)(C)Cc1ccccc1,5,-1,40,72*,31,-35
O=C(C[C@@H]1C=C[C@H](NC(=O)c2cccnc2)[C@@H](CO)O1)NCc1ccncn1,-1,-5,.,2,.,0
COc1ccc(-n2c(-c3ccc(Cl)cc3)c[n+]3c2CCCCC3)cc1,4,5,14,52,-7,-4
COc1ccc([Si](C)(C)[C@H]2[C@H](CCO)O[C@@]3(C(=O)N4c5c(cc(OC)cc53)C(C)=CC4(C)C)[C@@H]2C)cc1,6,.,12,102*,34[16.7 µM],-11
Cc1cc(Br)cn2c(Cc3ccsc3)c(-c3ccc(F)cc3)nc12,8.1*,-2,-1,13,-44,7
Cc1oc(-c2ccc(Cl)cc2)nc1CSCC(=O)NC1CCN(Cc2ccccc2)CC1,-1,6,26,38,12,9
C[C@@H]1CCCCO[C@H](CN(C)C(=O)NC2CCCCC2)[C@H](C)CN([C@@H](C)CO)C(=O)c2cc(NS(=O)(=O)c3ccc(Cl)cc3)ccc2O1,5,-19,-5,80*,-23[16.7 µM],0
O=C(COC(=O)/C=C/c1ccccc1Cl)NC(=O)NCc1ccccc1,8.9*,1,1,7,.,-3
C[C@H]1CNC(=O)c2c(C(=O)N3CCN(C(=O)OC(C)(C)C)CC3)ncn21,-1,5,0,10,72*,-7
SMILES,CFTR F508del cor,FN deposition inh,EWS-Fli block,PAX8 inh HTS,HIV Env fusion,PGC1a acetyl inh
Cc1ccccc1CSc1nnc(-c2ccco2)n1Cc1ccco1,.,7,.,.,11,99*
COc1ccc(NC(=O)Nc2ccc3c(c2)C(=O)N([C@@H](C)CO)C[C@@H](C)[C@H](CN(C)C(=O)C2CCCCC2)OCCCC[C@@H](C)O3)cc1,1,.,12,-1,1[16.7 µM],6
CCOC(=O)c1c(C)c(C(=O)N2CCN(c3cccc(Cl)c3)CC2)c(C)n1C,.,-6,.,.,57*,-4
COc1cc(C(=O)N/N=C(\c2ccccc2)c2ccccn2)cc(OC)c1OC,12*,-7,25,72*,25,.
CN(C)c1nc(OCCNC(=O)COc2ccc(Cl)cc2Cl)nc(N2CCOCC2)n1,.,0,.,-4,41*,.
CO[C@H]1CN(C)C(=O)c2ccc(NC(=O)Nc3cccc(F)c3)cc2OC[C@H](C)N(C(=O)Nc2c(C)noc2C)C[C@@H]1C,0,-31,-5,-1,.,3
Cc1ccc(S(=O)(=O)N2C[C@H](O)COC[C@H]3O[C@H](CC(=O)NCC4CCCCC4)CC[C@@H]32)cc1,-1,0,7,17,.,6
OCC(CCc1c[nH]c2ccccc12)c1c[nH]c2ccccc12 (stereo not drawn),3,13,-4,26,6,.
COCC(=O)N1C[C@H](C)[C@@H](OC)CN(C)C(=O)c2cc(NC(=O)c3ccc(OC)cc3)ccc2OC[C@@H]1C,1,1,3,-12,26[16.7 µM],13
COc1cc(OC)c(NC2=CC(=O)C(=O)c3ccccc32)cc1Cl,5,9,-3,93*,-105,5
O=C(NCCOc1ccccc1F)c1cc([N+](=O)[O-])ccc1N1CCOCC1,8.3*,.,49,24,63*,-3
COc1ccc(C(=O)/C(C#N)=N/Nc2ccccc2[N+](=O)[O-])cc1,.,12,45,27,28,.
Cc1noc(C)c1NC(=O)N(C)C[C@@H]1OCCCC[C@H](C)Oc2ccc(NC(=O)C3CCCCC3)cc2C(=O)N([C@@H](C)CO)C[C@@H]1C,-1,.,3,-10,7[16.7 µM],9
C[C@@H]1CN([C@@H](C)CO)C(=O)c2cc(NC(=O)Nc3ccc(C(F)(F)F)cc3)ccc2O[C@@H](C)CCCCO[C@@H]1CN(C)Cc1ccc(C(F)(F)F)cc1,0,-2,-7,-21,0[16.7 µM],-6
CC1CCC(C(C)C)C(OC(=O)C[n+]2cc(-c3ccc(Cl)cc3)n3c2CCCCC3)C1 (stereo not drawn),.,.,49,102*,60*,-47
C[C@H](CO)N1C[C@H](C)[C@@H](CN(C)Cc2ccc(C(F)(F)F)cc2)Oc2ccc(NC(=O)C3CCCCC3)cc2CC1=O,4,-7,7,-14,26[16.7 µM],-5
